An excerpt weighted towards active compounds, which were near 2.5% of everything screened.
PAD4 FP inh: inhibitors of human PAD4. recombinant PAD4, RCA probe fluorescence polarization. inhibition, % at 6.36 µM. 330,000 tested, 0.41% active. AID 485272;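 active = percent inhibition above a cutoff equal to the mean of all tested compounds plus 3 SD, cut at about 15% in these data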;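 also: 0% = PAD4 with RCA probe and DMSO and 100% = probe without PAD4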
GSTO1 counter: GSTO1 inhibition, counter-screen for RBBP9 inhibitors; P78417; recombinant GSTO1, activity-based probe fluorescence polarization; inhibition, % at 5.96 µM; 300,000 tested, 1.1% active; AID 1974;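 active = inhibition above the campaign mean inhibition plus 3 SD, cut at about 35% in these data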;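 also: 0% = GSTO1-1 with DMSO and 100% = wells lacking GSTO1-1 enzyme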
Target sequence (P78417 whole entry, looked up): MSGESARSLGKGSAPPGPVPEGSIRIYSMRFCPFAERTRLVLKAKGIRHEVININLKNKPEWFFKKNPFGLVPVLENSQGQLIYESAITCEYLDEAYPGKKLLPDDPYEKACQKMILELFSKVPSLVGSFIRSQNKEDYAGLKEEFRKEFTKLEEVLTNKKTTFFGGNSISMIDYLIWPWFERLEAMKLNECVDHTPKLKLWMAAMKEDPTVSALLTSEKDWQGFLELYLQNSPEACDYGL
TDP2 inh: blocks human TDP2 phosphodiesterase activity; O95551; 370,000 tested, 0.34% active; inhibition, % at 12.8 µM; recombinant TDP2, T5PNP hydrolysis, p-nitrophenol absorbance 415 nm;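 active = inhibition above the mean of all tested compounds plus 3 SD, set per campaign, cut at about 25% in these data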;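 also: 0% = DMSO with enzyme and 100% = buffer with substrate but no TDP2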
Target sequence (O95551 whole entry, looked up): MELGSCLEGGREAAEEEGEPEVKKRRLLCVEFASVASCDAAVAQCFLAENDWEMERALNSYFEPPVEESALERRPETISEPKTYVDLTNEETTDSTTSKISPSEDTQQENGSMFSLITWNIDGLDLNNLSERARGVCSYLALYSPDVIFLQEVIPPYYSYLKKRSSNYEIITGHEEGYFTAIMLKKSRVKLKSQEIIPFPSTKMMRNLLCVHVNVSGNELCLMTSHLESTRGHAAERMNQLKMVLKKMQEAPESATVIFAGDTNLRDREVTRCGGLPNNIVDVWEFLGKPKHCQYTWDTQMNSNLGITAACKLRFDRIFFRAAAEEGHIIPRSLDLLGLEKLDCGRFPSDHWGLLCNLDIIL
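System: recombinant human TDP2 / Amount: 120 nM TDP2 per well / Also added: 5 mM T5PNP chromogenic substrate / Doses: 12.8 µM single point, 1% DMSO / Incubation: 2 h at 37 °C / Detection: p-Nitrophenol epi absorbance / Evaluation: % inhibition relative to enzyme-containing and enzyme-free wells / Repeats: singlicate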
PRMT1 inh: PRMT1 (human) inhibition, primary screen; Q99873; recombinant PRMT1, activity-based probe fluorescence polarization; inhibition, % at 2.79 µM; 370,000 tested, 1.3% active; AID 652257;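 active = inhibition above about 21% made by adding two undisclosed values, limit read from the data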
Fh CTSL1 inh: blocks F. hepatica cathepsin L1 in PFM18AAP counter-screen; recombinant F. hepatica cathepsin L1, Z-Leu-Arg-MCA fluorescence; inhibition, % at 5.96 µM; 300,000 tested, 0.49% active; AID 1906;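 active = inhibition above the mean of all tested compounds plus 3 SD, set per screening campaign, cut at about 17% in these data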;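 also: 0% = plate median of test compound wells and 100% = 1 µM Z-Phe-Ala-diazomethylketone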
PRMT1 confirm: PRMT1 (human) inhibition, FP confirmation; shares compounds with PRMT1 inh; recombinant His-PRMT1, activity-based probe fluorescence polarization; inhibition, % at 2.79 µM; 3,300 tested, 42% active;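 active = mean inhibition across replicates above the hit cutoff derived for the earlier primary screen, cut at about 22% in these data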
* hit, by the source's call; x = no result shown.

SMILES	PAD4 FP inh	GSTO1 counter	TDP2 inh	PRMT1 inh	Fh CTSL1 inh	PRMT1 confirm
O=c1c2cc(N3CCOCC3)ccc2[nH]c(=S)n1Cc1ccco1	-2.4	20.7	-8.8	32.2*	0.4	65.3*
COC[C@@H]1CCCN1c1ccc2c(c1)O[C@@H]1CCN(C1)S2(=O)=O	x	x	-4.4	0.0	x	x
CCOC(=O)c1cc2c(ccn2C)n1CC(=O)N(Cc1ccccc1)c1ccccc1	2.1	2.6	-11.4	29.4*	-2.2	6.2
Cc1csc(NC(=O)CSc2nc3[nH]c(=O)cc(O)c3s2)n1	x	x	2.0	0.0	x	x
Cc1ccc(-c2cccc(NC(=O)C3C4C=CC(C4)C3C(=O)O)c2)o1 (centres undefined)	-8.0	6.4	-12.3	53.6*	-3.0	-2.2
Cc1ccc(-c2cc(-c3ccccc3)c(C#N)c(N)n2)o1	-12.0	6.4	1.2	30.3*	2.7	66.2*
O=C1/C(=C/c2ccc(Cl)cc2)SC(=S)N1CCC(=O)N1CCCCC1CCO (centres undefined)	-38.3	15.9	15.2	1.4	4.3	x
O=C(NCc1cccs1)[C@@H]1CSC2c3ccccc3C(=O)N21 (some centres undefined)	-2.7	-3.0	-13.6	25.7*	-2.5	34.2*
Cc1ccc(S(=O)(=O)N2CCSC2c2ccco2)cc1 (centres undefined)	-3.1	-2.8	-12.6	31.0*	-10.6	7.6
COc1cc(/C=C2/C(=O)NN(c3ccc(C)c(Cl)c3)C2=O)cc([N+](=O)[O-])c1O	x	x	-5.2	28.4*	x	16.2
CN(C)Cc1c(O)ccc2c3c(c(=O)oc12)CCCCC3	1.6	3.3	2.0	4.3	5.7	x
COc1ccc(-c2cc(-c3ccco3)[nH]c(=O)c2C#N)cc1OC	-18.7	22.3	6.3	26.5*	1.8	27.1*
C=CCNC(=O)c1ccsc1N	x	x	-1.6	27.4*	x	12.2
O=C(CSc1nccn(-c2cccc(F)c2)c1=O)Nc1ccc(Cl)cc1F	-1.5	-5.7	-2.9	74.5*	15.3	69.5*
Cn1cc(Br)c(C(=O)Nc2c(F)c(F)c(F)c(F)c2F)n1	0.0	-0.1	-0.2	1.1	5.3	x
O=C(OCC#CCSc1nnc(-c2cccc(F)c2)o1)c1ccc(F)cc1	x	x	-1.5	0.9	x	x
O=C(NN=Cc1ccccc1C(F)(F)F)c1cc(-c2ccc(Cl)cc2)n[nH]1	x	x	-0.8	-3.4	x	x
Cc1ccc2nc(C)cc(SCC(=O)N/N=C/c3ccco3)c2c1	7.4	-6.9	-10.3	52.2*	4.7	-2.7
CCc1c(O)nc(SCC(=O)Nc2ccccc2C)n(-c2ccc(C)cc2)c1=O	-2.1	17.3	-3.2	29.6*	-3.2	12.9
NC(=O)CC(NSc1ccccc1[N+](=O)[O-])C(=O)O (centres undefined)	6.9	11.4	-9.8	34.5*	-1.8	22.7*
O=c1ccc(Br)c[nH]1	-5.1	4.8	4.3	-1.7	1.8	x
Cc1cccc(/N=C/c2sc3ccccc3c2O)n1	-13.2	-37.5	-3.0	36.6*	0.2	15.4
CN(C)C=Nc1ccc(Cn2cnc3nc4ccc(Cl)cc4cc3c2=O)cc1	x	x	-12.5	-2.4	x	x
COc1cc(NC(C)=O)c2ncccc2c1NC(C)=O	-1.6	-5.8	-8.6	-1.3	-2.9	x
C=CCOC(=O)N[C@H](c1ccc2ccccc2c1)[C@H](C)/C=C/CC(=O)OC	x	x	4.5	-0.6	x	x
SMILES	PAD4 FP inh	GSTO1 counter	TDP2 inh	PRMT1 inh	Fh CTSL1 inh	PRMT1 confirm
CC1=C(SCCC#N)S/C(=C2\SC(C)=C(SCCC#N)S2)S1	4.4	2.1	10.9	71.2*	0.6	47.4*
CCCC(=Nc1ccccc1)C1=C(O)C(C(=O)OC)C(C)(C)CC1=O (centres undefined)	-2.3	1.2	-9.2	0.2	-2.9	x
Nc1c(C(=O)Nc2ccccc2)sc2nc(-c3ccco3)ccc12	-3.5	8.4	7.7	52.0*	2.8	40.1*
Cc1cc(C)nc(NC(=O)/C=C/c2ccccc2Cl)c1	-5.8	-5.4	-2.8	2.4	5.0	x
Oc1ccc2nnc3c(Br)cnn3c2c1	0.0	5.6	3.0	49.6*	0.8	49.6*
Cc1ccc(NC(=O)CSC2=NCCN2)cc1	0.8	-4.9	0.1	31.6*	1.7	12.4
CCOC(=S)SCC(=O)Nc1nc(C)c(C)s1	9.2	11.7	-2.5	50.5*	3.7	38.7*
CCCNC(=O)C[C@H]1CC[C@H]2[C@@H](COc3ccc(NC(=O)Nc4ccccc4)cc3C(=O)N2C)O1	x	x	16.0	-0.8	x	x
N#C/C(=C\c1ccc(O)c([N+](=O)[O-])c1)C(=O)NCc1ccccc1	0.8	-14.2	-20.0	1.8	9.6	x
CC1(C)Oc2ccc(C(=O)N3CCCC3)cc2NC1=O	x	x	3.4	-1.7	x	x
Cc1ccc(C(=O)/C=C/c2ccc(-c3ccccc3[N+](=O)[O-])o2)cc1	-10.8	7.9	9.0	34.1*	2.9	-3.4
CCn1c(SCC(=O)Nc2ccc(C)cc2)nnc1-c1ccccn1	-4.8	8.6	1.1	-1.5	0.7	x
O=[N+]([O-])c1ccc(/C=N/N=C/c2ccc([N+](=O)[O-])o2)o1	x	x	2.6	-1.8	x	x
Cc1ccc(C(=O)/C=C/c2ccccc2[N+](=O)[O-])cc1	-1.2	14.2	5.3	-0.5	3.2	x
Nc1ccc2c3c(cccc13)-c1ccccc1-2	x	x	4.5	57.6*	x	60.6*
CCC(/C=C1\Sc2ccc(OC)cc2N1CCO)=C\c1sc2ccc(OC)cc2[n+]1CCO	-137.2	-167.7	4.0	69.8*	5.4	7.0
COc1cccc2c1C(=O)c1c(O)c3c(c(O)c1C2=O)C[C@@](O)(C(C)=O)C[C@@H]3O[C@H]1C[C@H](N)[C@H](O)[C@H](C)O1	x	x	9.3	162.5*	x	168.9*
COC(=O)[C@]12C[C@H](CC(=O)NCc3ccccc3)C(=O)N(Cc3cccc4ccccc34)C1=C[C@H](COCc1ccccc1)O[C@@H]2C	x	x	-0.1	-3.9	x	x
O=C(CSc1nc2ccccc2c(=O)n1-c1ccccc1)N1CCc2ccccc21	-0.9	0.3	-15.6	-0.9	0.2	x
COCC(=O)N(C)[C@H]1C[C@H]2c3[nH]c4c(-c5ccc6c(c5)OCO6)cccc4c3CCN2C(=O)[C@H]1[C@H](C)O	x	x	4.2	-4.9	x	x
Nc1ncnc2c1ncn2[C@@H]1O[C@H](C(=O)N[C@@H](CCc2ccccc2)C(=O)N2CCN(CC(=O)N3CCCC3)CC2)[C@@H](O)[C@H]1O	x	x	-4.3	3.3	x	x
O=C(O)/C=C/C(=O)c1ccc2c(c1)NC(=O)CO2	-3.1	-14.7	5.6	34.8*	5.6	46.9*
O=C(c1cccnc1)N1CCN(Cc2cccc(F)c2)CC1	0.5	-2.6	-0.5	4.4	-1.2	x
CC(C)N1CCCCC(NC(=O)c2ccc(F)cc2)C1=O (centres undefined)	x	x	-1.2	-3.1	x	x
